# Active and inactive are the calls of the source. The calls are words filed in the database; no cut-off is given here.
# Key:
# SH-SY5Y [1] = assay: Cytotoxicity against non-stimulated human SH-SY5Y cells assessed as effect on LDH release measured after 6 hrs; format: cell-based
# SH-SY5Y [2] = assay: Neuroprotection against H2O2-induced cell death in human SH-SY5Y cells at 10 uM preincubated for 6 hrs followed by H2O2 addition and measured after 24 hrs in presence of HO-1 inhibitor ZnPPIX by MTT assay; format: functional, cell-based
# How it was run: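 Cells pretreated with ZnPPIX (10 μM) for 1 h and with 1 (10 μM) for 6 h, then exposed to 600 μM H₂O₂ for 24 h. Viability by MTT. Mean ± S.E.M., three independent experiments.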
# SH-SY5Y [3] = assay: Protection against H2O2-induced apoptosis in human SH-SY5Y cells assessed as late apoptotic cells at 1 uM preincubated for 6 hrs followed by H2O2 addition and measured after 24 hrs by Annexin V-FITC/propidium iodide staining based flow cytometry (reference value: 77.5%); format: functional
# SH-SY5Y [4] = assay: Neuroprotection against H2O2-induced toxicity in human SH-SY5Y cells assessed as LDH release at 1 uM preincubated for 6 hrs followed by H2O2 addition and measured after 24 hrs (reference value: 339.93 +/- 3.66 U/L); format: functional
# SH-SY5Y [5] = assay: Protection against H2O2-induced oxidative stress in human SH-SY5Y cells assessed as reduction in MDA level preincubated for 6 hrs followed by H2O2 addition and measured after 24 hrs by thiobarbituric acid method; format: functional, cell-based
# How it was run: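 Cellular SOD activity (units) and MDA content (μmol/g) measured in SH-SY5Y after pretreatment (1, 10 μM) and 600 μM H₂O₂. Mean ± S.E.M. of three independent experiments.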
# Mus musculus [6] = assay: Anti-parkinson's activity in MPTP-induced C57Bl/6 mouse model of Parkinson's disease assessed as reduction in MDA level in striatum administered intragastrically pretreated for 10 days followed by MPTP challenge measured 10 days post MPTP addition by thiobarbituric acid method; format: functional, organism-based
# How it was run: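 Striatum and SNpc from MPTP-treated mice dosed orally with 1 at 10 or 20 mg/kg. MDA level and SOD activity measured. Mean ± S.D., n = 6 mice/group.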
# [7] = Activation of PI3K/Akt/mTOR signaling in human SH-SY5Y cells assessed as up regulation of H2O2-induced HO-1 expression at 10 uM preincubated for 6 hrs followed by H2O2 addition and after 24 hrs in presence of PI3K/Akt/mTOR inhibitor rapamycin by Western blot analysis; format: cell-based
# How it was run: (§1)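 SH-SY5Y cells preincubated 1 h with one inhibitor: SB203580 10 μM, LY294002 5 μM, U0126 10 μM, SP600125 5 μM or rapamycin 100 nM. Then 1 (10 μM) for 6 h, then 600 μM H₂O₂. HO-1 measured by western blot and densitometry. Mean ± S.E.M., three independent experiments.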
# [8] = Activation of PI3K/Akt/mTOR signaling in human SH-SY5Y cells assessed as up regulation of H2O2-induced HO-1 expression at 10 uM preincubated for 6 hrs followed by H2O2 addition and after 24 hrs in presence of PI3K/Akt/mTOR inhibitor LY294002 by Western blot analysis; format: cell-based; how it was run: as §1
# SH-SY5Y [9] = assay: Protection against H2O2-induced apoptosis in human SH-SY5Y cells assessed as viable cells at 10 uM preincubated for 6 hrs followed by H2O2 addition and measured after 24 hrs by Annexin V-FITC/propidium iodide staining based flow cytometry (reference value: 12.4%); format: functional; conditions: read-out: Activity
# SH-SY5Y [10] = assay: Protection against H2O2-induced morphological changes in human SH-SY5Y cells at 1 to 10 uM preincubated for 6 hrs followed by H2O2 addition and measured after 24 hrs by inverted microscopic analysis; format: functional, cell-based
# How it was run: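 Cell morphology under inverted microscope after pretreatment and 600 μM H₂O₂; DMSO below 0.1%.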
# SH-SY5Y [11] = assay: Induction of apoptosis in non-stimulated human SH-SY5Y cells assessed as late apoptotic cells at 10 uM measured after 6 hrs by Annexin V-FITC/propidium iodide staining based flow cytometry (reference value: 2.3%); format: cell-based
# [12] = AUC (0 to infinity) in Sprague-Dawley rat at 5 mg/kg, iv by LC-MS/MS analysis; format: ADME, organism-based; design: dose 5 mg/kg, route intravenous, time infinity; conditions: in vivo
# How it was run: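 Single intravenous 5 mg/kg dose in 5% DMSO + 2% F68 + 93% saline to male Sprague–Dawley rats (n = 3). Orbital blood samples (100-200 μL) were taken at 12 points over 24 h (0.083 to 24 h). AUC0-∞ was derived from the plasma concentration–time curve and given as mean ± SD.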
# SH-SY5Y [13] = assay: Protection against H2O2-induced apoptosis in human SH-SY5Y cells assessed as early apoptotic cells at 1 uM preincubated for 6 hrs followed by H2O2 addition and measured after 24 hrs by Annexin V-FITC/propidium iodide staining based flow cytometry (reference value: 6.6%); format: functional
# SH-SY5Y [14] = assay: Neuroprotection against H2O2-induced cell death in human SH-SY5Y cells assessed as cell viability at 10 uM preincubated for 6 hrs followed by H2O2 addition and measured after 24 hrs in presence of PI3K/Akt/mTOR inhibitor rapamycin by MTT assay relative to control; format: functional; conditions: read-out: Activity
# How it was run: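 SH-SY5Y cells preincubated 1 h with LY294002 (5 μM) or rapamycin (100 nM). Then 1 (10 μM) for 6 h, then 600 μM H₂O₂. Viability by MTT. Mean ± S.E.M., three independent experiments.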
# [15] = Tmax in Sprague-Dawley rat at 25 mg/kg, po by LC-MS/MS analysis; format: ADME, organism-based; conditions: in vivo
# How it was run: (§2)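 Male Sprague–Dawley rats (n = 3) dosed i.v. 5 mg/kg (5% DMSO, 2% F68, 93% saline) or p.o. 25 mg/kg (0.5% methylcellulose, 1% Tween 80). Orbital blood at 0.083–24 h (12 points). Plasma concentration–time profiles gave Cl, Vdss, AUC, T1/2, Tmax, Cmax, MRT and absolute F.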
# SH-SY5Y [16] = assay: Protection against H2O2-induced apoptosis in human SH-SY5Y cells assessed as late apoptotic cells at 10 uM preincubated for 6 hrs followed by H2O2 addition and measured after 24 hrs by Annexin V-FITC/propidium iodide staining based flow cytometry (reference value: 77.5%); format: functional
# SH-SY5Y [17] = assay: Protection against H2O2-induced oxidative stress in human SH-SY5Y cells assessed as reactive oxygen species level at 10 uM preincubated for 6 hrs followed by H2O2 addition and measured after 24 hrs by DHE dye based flow cytometry (reference value: 18.6%); format: functional
# SH-SY5Y [18] = assay: Induction of mitochondrial dysfunction in non-stimulated human SH-SY5Y cells assessed as mitochondrial membrane potential at 10 uM measured after 6 hrs by Rh123 staining based flow cytometry (reference value: 97.6 %); format: cell-based
# Mus musculus [19] = assay: Anti-parkinson's activity in MPTP-induced C57Bl/6 mouse model of Parkinson's disease assessed as decrease in cleaved caspase3 expression in striatum at 10 to 20 mg/kg, ig pretreated for 10 days followed by MPTP challenge measured 10 days post MPTP addition by Western blot analysis; format: functional, organism-based
# SH-SY5Y [20] = assay: Protection against H2O2-induced apoptosis in human SH-SY5Y cells assessed as early apoptotic cells at 10 uM preincubated for 6 hrs followed by H2O2 addition and measured after 24 hrs by Annexin V-FITC/propidium iodide staining based flow cytometry (reference value: 6.6%); format: functional
# [21] = Volume of distribution at steady state in Sprague-Dawley rat at 5 mg/kg, iv by LC-MS/MS analysis; format: ADME, organism-based; conditions: in vivo, read-out: Vdss; how it was run: as §2
structure (smiles),measurement,setting,value
COC(=O)[C@H](Cc1ccccc1)NC(=O)/C=C/c1ccc(O)c(O)c1 [N-CAFFEOYL-PHENYLALANINE METHYL ESTER],Activity,SH-SY5Y [1],Non-Toxic
same,Activity,SH-SY5Y [2],inactive
same,Activity,SH-SY5Y [3],17.8%
same,Activity,SH-SY5Y [4],269.12 U/L
same,Activity,SH-SY5Y [5],Dose-dependent effect
same,Activity,Mus musculus [6],Dose-dependent effect
same,Activity,[7],inactive
same,Activity,[8],inactive
same,viability at 10 µM,SH-SY5Y [9],89.8%
same,Activity,SH-SY5Y [10],Active
same,Activity,SH-SY5Y [11],2.7%
same,AUC(0-inf),[12],3270 ng·h/mL
same,Activity,SH-SY5Y [13],6.3%
same,viability at 10 µM,SH-SY5Y [14],65.9%
same,Tmax,[15],2 h
same,Activity,SH-SY5Y [16],4.3%
same,Activity,SH-SY5Y [17],6.6%
same,Activity,SH-SY5Y [18],98.1%
same,Activity,Mus musculus [19],Active
same,Activity,SH-SY5Y [20],4.5%
same,Vd,[21],2.25 L/kg

# Source: ChEMBL document CHEMBL4308887, “Synthesis and biological evaluation of clovamide analogues with catechol functionality as potent Parkinson's disease agents in vitro and in vivo” (Bioorg Med Chem Lett, 2019)
